Screening data from PubChem.
This is a sample that favours compounds with a hit; in the whole collection about 3.5% have one here.
Cneo AK release = Cryptococcus neoformans lysis via adenylate kinase release; C. neoformans lysis, adenylate kinase release luminescence, 4 h; normalised: neutral wells 0, clomiphene wells 100; lysis activity, % at 15 µM; 360,000 compounds, 0.2% hits; AID 651654;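 active = mean lysis activity across replicates of at least 80%, whatever share of replicates individually reach that level; inactive = mean lysis activity below 80%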
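Material – log-phase Cryptococcus neoformans yeast cells · Input – 5 × 10^6 yeast cells/mL · Medium – fresh YPD growth medium · Doses – single compound concentration per well · Timing – static 4 h at 37 °C with compound, 1 h detection · Detection – adenylate kinase release luminescence · Read-out – signal increase indicating cell lysis · Control set – Clomiphene as positive lysis control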
PGC1a acetyl inh = PGC1a acetylation modulation, inhibitor mode | 350,000 compounds, 0.17% hits | inhibition, % at 15.6 µM | U2OS PGC1a acetylation, AlphaScreen anti-acetyl-lysine; with virally co-expressed GCN5 acetyltransferase;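 active = every replicate shows inhibition of at least 40%; inconclusive = mean inhibition at least 40% but some replicate below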;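 also: 0% = neutral control wells and 100% = positive control wells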
Ecoli rRNA inh = inhibits bacterial ribosomal RNA function over humanized ribosomes | E. coli WT GFP vs humanized-ribosome RFP mutants, fluorescence, 24 h; hits give low values; DMSO median 0, no signal -100 | GFP signal change (wild-type ribosome), % (test concentration not listed) | 350,000 compounds, 1.6% hits | AID 720706;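 active = significant combined selectivity score with lowered wild-type GFP, culture density cut under 30%, mutant RFP and density less affected; inactive = any of these conditions unmet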
FGF22 binding = FGF22 (human) thermal shift binding; activity (Tm shift, normalised), % at 9.99 µM; 340,000 compounds, 1.5% hits; recombinant FGF22 thermal shift, SYPRO orange fluorescence; percent of sucrose octasulfate shift, DMSO zero; AID 651658; Q9HCT0;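 active = mean Tm shift, scaled 0 neutral to 100 positive control, at about 1.3% or above, every replicate too, limit read from the data; inconclusive = no clear call, values can overlap the other calls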
Env fusion inh = HIV envelope-mediated fusion inhibition; HeLa-JRFL Env/CEM21 cell fusion, luciferase; inhibition, % at 12.3 µM; 360,000 compounds, 1.1% hits;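 active = mean replicate inhibition score of at least 50 and every replicate individually at or above 50; inconclusive = only one of the two criteria met; inactive = mean below 50 and not all replicates reaching 50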;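 also: 0% = plate neutral controls and 100% = maraviroc near 300 nM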
ERAP1 inh = inhibitors of human ERAP1 aminopeptidase. Q9NZ08. recombinant ERAP1, Leu-AMC fluorescence, 60 min. inhibition, % at 10.7 µM. 340,000 compounds, 0.15% hits;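 active = mean replicate inhibition of at least 30%, or all replicates individually reaching that 30% level; inactive = mean below 30% and not every replicate reaching it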;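 also: 0% = neutral control wells and 100% = L-leucinethiol positive control wells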
Target sequence (Q9NZ08 whole entry, looked up): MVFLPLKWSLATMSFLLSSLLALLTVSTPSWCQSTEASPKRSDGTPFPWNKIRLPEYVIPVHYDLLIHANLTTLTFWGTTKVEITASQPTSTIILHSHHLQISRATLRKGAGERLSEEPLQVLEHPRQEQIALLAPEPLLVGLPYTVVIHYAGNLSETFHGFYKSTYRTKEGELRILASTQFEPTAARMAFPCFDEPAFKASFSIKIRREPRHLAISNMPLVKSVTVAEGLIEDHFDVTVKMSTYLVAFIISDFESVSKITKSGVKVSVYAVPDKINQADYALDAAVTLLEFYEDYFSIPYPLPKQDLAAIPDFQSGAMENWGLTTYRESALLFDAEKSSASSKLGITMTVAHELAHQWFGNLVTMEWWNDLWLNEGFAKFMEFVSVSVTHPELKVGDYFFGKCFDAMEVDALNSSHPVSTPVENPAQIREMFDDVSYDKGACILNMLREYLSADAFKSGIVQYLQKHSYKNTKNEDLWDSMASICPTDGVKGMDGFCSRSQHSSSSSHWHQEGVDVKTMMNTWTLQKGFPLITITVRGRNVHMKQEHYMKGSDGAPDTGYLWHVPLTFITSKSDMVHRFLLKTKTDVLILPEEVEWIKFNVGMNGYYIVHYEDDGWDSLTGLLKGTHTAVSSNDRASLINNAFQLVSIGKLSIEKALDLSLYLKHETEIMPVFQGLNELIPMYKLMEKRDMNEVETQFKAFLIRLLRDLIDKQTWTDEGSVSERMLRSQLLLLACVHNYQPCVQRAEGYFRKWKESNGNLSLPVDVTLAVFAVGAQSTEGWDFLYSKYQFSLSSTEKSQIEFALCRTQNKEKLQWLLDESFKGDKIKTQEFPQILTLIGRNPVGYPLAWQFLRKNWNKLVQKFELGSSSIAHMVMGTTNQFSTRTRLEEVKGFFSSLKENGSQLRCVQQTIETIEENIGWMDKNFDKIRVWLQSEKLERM
AID977621 = wild-type E. coli growth inhibition versus H69 humanized strain – H69 mutant RFP, wild-type GFP, cherry-pick, dose response; shares compounds with Ecoli rRNA inh; fluorescence, 24 h; activity change, negative = inhibition at 50 µM; 1,900 tested, under 10 active;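 active = Wild-type ribosome reporter drop at least double the humanized mutant ribosome reporter drop, growth loss under a set limit; inconclusive = no clear call, values can overlap the other calls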;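 also: wild-type GFP and H69 mutant RFP strains grown together 50/50 in each well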
AID977628 = E. coli growth inhibition, wild-type GFP versus h24 humanized RFP strain, dose response, h24 mutant RFP vs wild-type GFP, cherry-pick; 1,900 tested, under 10 active; shares compounds with Ecoli rRNA inh; activity change, negative = inhibition at 50 µM; E. coli WT GFP strain growth, fluorescence, 24 h;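 active = compound lowering the normal-ribosome reporter at least twice as much as the humanized-ribosome reporter, growth loss under a set limit; inconclusive = no clear call, values can overlap the other calls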;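 also: wild-type GFP and h24 humanized RFP strains co-cultured 1 to 1 per well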
The depositor's hits bear a star; [ ] = remark or other dose.

Screening CC(=O)NCCOc1nc(N2CCCCC2)nc(N2CCCCC2)n1 returned Cneo AK release 1, PGC1a acetyl inh -1, Ecoli rRNA inh -25*, FGF22 binding 0, Env fusion inh 18, ERAP1 inh 2, AID977621 -6.6 and AID977628 -10.
Screening CC(C)Cc1nnc(NC(=O)c2ccc3c(=O)n4c(nc3c2)CCC4)s1 returned Cneo AK release 5, Ecoli rRNA inh -21*, FGF22 binding 0, Env fusion inh -21, ERAP1 inh 2, AID977621 -11 and AID977628 -9.9.
For Cc1noc(C)c1NC(=O)Nc1ccc2c(c1)C(=O)N([C@H](C)CO)C[C@H](C)[C@H](CN(C)C(=O)Nc1ccc3c(c1)OCO3)OCCCC[C@@H](C)O2 the results were Cneo AK release -3, PGC1a acetyl inh 3, Ecoli rRNA inh 5, FGF22 binding 0, Env fusion inh 15[16.7 µM], ERAP1 inh -2, AID977621 -7.1 and AID977628 inconclusive.
Screening C[C@@H]1CN([C@H](C)CO)C(=O)c2cc(NC(=O)C3CC3)ccc2O[C@@H]1CN(C)Cc1ccc2c(c1)OCO2 returned Cneo AK release 1, PGC1a acetyl inh 18, Ecoli rRNA inh 0, FGF22 binding 0 and Env fusion inh -1[16.7 µM].
For Nc1ccc2nc(-c3ccc(Cl)cc3)[nH]c2c1 the results were Cneo AK release -1, PGC1a acetyl inh -15, Ecoli rRNA inh -17*, FGF22 binding 0, Env fusion inh -68, ERAP1 inh 5 and AID977628 -8.8.
O=S(=O)(NC1c2cccc3cccc(c23)C1Sc1ncccn1)c1ccccc1 (stereo unspecified) was read as Ecoli rRNA inh -24*, FGF22 binding 0, Env fusion inh 35, ERAP1 inh -4, AID977621 -7.5 and AID977628 inconclusive.
`COc1cccc(-c2cccc(NC(=O)C3CCN(Cc4nccs4)CC3)c2)c1` gave Cneo AK release 2, PGC1a acetyl inh -2, Ecoli rRNA inh -4, FGF22 binding 0, Env fusion inh 10 and ERAP1 inh 1.
For c1ccc(CSCc2ccccc2)cc1 the results were Cneo AK release 0, PGC1a acetyl inh -8, Ecoli rRNA inh -25*, FGF22 binding 0, ERAP1 inh 1, AID977621 4.9 and AID977628 0.76.
Screening COc1cc(C2c3sc(=O)[nH]c3SC3C(=O)N(c4ccc(C)cc4)C(=O)C32)ccc1O (stereo unspecified) returned Cneo AK release -5, PGC1a acetyl inh 7, Ecoli rRNA inh 8, FGF22 binding 0, Env fusion inh 5 and ERAP1 inh -1.
N#Cc1ccccc1S(=O)(=O)N1CCNS(=O)(=O)c2ccccc21 was read as Cneo AK release 3, PGC1a acetyl inh 0, Ecoli rRNA inh 17, FGF22 binding 0 and Env fusion inh -5.
Screening CCC(=O)N1CC2(CN(C(=O)c3cccnc3)C2)c2c([nH]c3cc(OC)ccc23)[C@@H]1CO returned PGC1a acetyl inh 7 and Ecoli rRNA inh 4.
Screening COC(=O)CN1C(=S)N(Cc2ccccc2)C(=O)C1CC(=O)Nc1ccc(OC)cc1 (stereo unspecified) returned Env fusion inh 3.
Screening COc1ccc(NC(=O)N(C)C[C@@H]2Oc3ccc(NC(=O)CCCN(C)C)cc3C(=O)N([C@@H](C)CO)C[C@H]2C)cc1 returned Cneo AK release -1, PGC1a acetyl inh 1, Ecoli rRNA inh 2, FGF22 binding 0 and ERAP1 inh -1.
COc1ccc(NC(=O)N[C@H]2C=C[C@H](CC(=O)NC3CCCCC3)O[C@H]2CO)cc1 was read as Cneo AK release 56, PGC1a acetyl inh -2, Ecoli rRNA inh -9, FGF22 binding 0, Env fusion inh 3[16.7 µM] and ERAP1 inh 0.
C=CCN(CC(O)c1cccc([N+](=O)[O-])c1)C(C)CCc1ccccc1 (stereo unspecified) was read as PGC1a acetyl inh 6, Ecoli rRNA inh -21*, FGF22 binding 0, Env fusion inh 32 and AID977621 inconclusive.
Nc1nc(C(=O)N2CCOCC2)nn1S(=O)(=O)c1ccc(Cl)cc1 was read as Cneo AK release 1, PGC1a acetyl inh 2 and Env fusion inh -56.
For O=C(NCc1cccs1)[C@@H]1CCCN1S(=O)(=O)c1ccccc1F the results were Ecoli rRNA inh 7, FGF22 binding 0, Env fusion inh -7 and ERAP1 inh 0.
`CN(C)S(=O)(=O)c1ccc2oc(SCC(=O)NCC(F)(F)F)nc2c1` gave Cneo AK release 2, PGC1a acetyl inh 18, Ecoli rRNA inh -14*, Env fusion inh 2, ERAP1 inh -1, AID977621 inconclusive and AID977628 -5.6.
Screening FC(F)(F)c1ccncc1-c1nnnn1-c1ccc(Cl)cc1 returned Cneo AK release -2, Ecoli rRNA inh 5, FGF22 binding 0 and Env fusion inh -3.
CCc1ccc(CN2CCCC(CNS(=O)(=O)c3ccc(OC)cc3)C2)cc1 (stereo unspecified) was read as Ecoli rRNA inh -22*, FGF22 binding 0, Env fusion inh 11, ERAP1 inh 1, AID977621 -16 and AID977628 inconclusive.
Screening COc1ccc(C2CC(c3ccccc3)n3nnnc3N2)cc1 (stereo unspecified) returned Cneo AK release -2, PGC1a acetyl inh 1 and Env fusion inh inconclusive.
`Cc1cc(C)n2nc(C(=O)Nc3cccc(S(=O)(=O)N(C)c4ccccc4)c3)nc2n1` gave Ecoli rRNA inh -26*, FGF22 binding 1, Env fusion inh -2, ERAP1 inh 0 and AID977621 -15.
C[C@@H]1CN([C@H](C)CO)C(=O)c2cccc(NC(=O)Nc3ccc4c(c3)OCO4)c2O[C@@H]1CN(C)C(=O)Nc1ccc2c(c1)OCO2 was read as Cneo AK release -1, PGC1a acetyl inh 2, Ecoli rRNA inh -19*, FGF22 binding 0, Env fusion inh 2[16.7 µM], ERAP1 inh 3, AID977621 -10 and AID977628 inconclusive.
CC(OC(=O)COc1ccccc1)C(=O)NC1CCCC1 (stereo unspecified) was read as Cneo AK release -1, PGC1a acetyl inh 9, Ecoli rRNA inh -18*, FGF22 binding 0, ERAP1 inh -2 and AID977628 -8.7.
